# Test results as given in publication PMC4445880 (ACS chemical biology, 2013).
# Values joined by “and” are separate entries in the source; they are usually repeats but may differ in a detail not shown here. Equal entries are not always repeated.
# How the values were obtained:
# [1] = molecular target: GFP-ZIPK (Homo sapiens, UniProt O43293); test: FLECS elution from γ-linked ATP Sepharose; format: binding; conditions: for elution of GFP-ZIPK from ATP Sepharose: titration 0.1−300 µM
# Summary of the method: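 Full-length ZIPK with N-terminal GFP was expressed in HEK293 cells. Crude lysate was bound to γ-linked ATP Sepharose for 0.5 h at 4 °C (pH 7.5, 60 mM MgCl₂), washed with high- then low-salt buffer, and split into 96-well filter plates. Test compound was added for 10 min at RT, as a 900 µM solution (screen) or 0.1−300 µM (titration), in 10% DMSO. Filtrate fluorescence was read at 485/535 nm. Controls were ATP 2−200 mM (positive) and 10% DMSO (negative). Hits were wells with >5000 counts (2.5 × background), checked by Western blot.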
# [2] = system: rabbit ileum; test: RLC20 and MYPT1 phosphorylation in Ca2+-sensitized rabbit ileum; conditions: HS38 50 µM
# [3] = system: human coronary artery smooth muscle cells (CA-VSMC); test: Phosphorylation in human coronary artery smooth muscle cells; format: cell-based; conditions: HS38 10 µM, 40 min
# [4] = system: rat caudal arterial smooth muscle; test: RLC20 phosphorylation in rat caudal arterial smooth muscle; conditions: 100 µM; 30 min CLa exposure
# [5] = molecular target: T1, IRAK4 (Homo sapiens, UniProt Q9NWZ3); test: 33P-ATP filter-binding kinase assay; format: biochemical
# T1 sequence (Q9NWZ3 1-460): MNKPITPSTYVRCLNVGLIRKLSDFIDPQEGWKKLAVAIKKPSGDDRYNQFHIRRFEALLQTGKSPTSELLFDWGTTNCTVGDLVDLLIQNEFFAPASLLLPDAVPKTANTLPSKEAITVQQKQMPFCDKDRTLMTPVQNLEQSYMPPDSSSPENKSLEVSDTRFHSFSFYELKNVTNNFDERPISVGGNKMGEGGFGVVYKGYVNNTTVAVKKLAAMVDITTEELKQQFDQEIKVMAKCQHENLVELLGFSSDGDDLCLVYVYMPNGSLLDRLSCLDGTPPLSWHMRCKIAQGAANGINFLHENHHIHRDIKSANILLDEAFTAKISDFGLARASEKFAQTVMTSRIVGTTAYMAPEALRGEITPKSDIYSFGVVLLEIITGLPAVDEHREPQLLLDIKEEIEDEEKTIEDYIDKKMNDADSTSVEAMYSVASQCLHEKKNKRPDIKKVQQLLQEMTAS
# [6] = molecular target: PIM2 (Homo sapiens, UniProt Q9P1W9); test: 33P-ATP filter-binding kinase assay; format: biochemical
# [7] = molecular target: PIM1 (Homo sapiens, UniProt P11309); test: 33P-ATP filter-binding kinase assay; format: biochemical
# [8] = molecular target: CK1α (Homo sapiens, UniProt P48729); test: 33P-ATP filter-binding kinase assay; format: biochemical; conditions: read-out: % activity against kinase, kinome profile
# Summary of the method: (§1)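 Kinome panel of 124 purified protein kinases run by an outside profiling centre using a ³³P-ATP filter-binding assay. Test compound was tested at 10 µM. Read-out is residual % enzyme activity.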
# [9] = system: rabbit ileum smooth muscle; test: Ca2+-independent force development in rabbit ileum after MC-LR; conditions: pCa 9.0; MC-LR 10 µM
# [10] = system: rat caudal arterial smooth muscle strips; test: Calyculin A induced contraction of rat caudal arterial smooth muscle strips; conditions: 100 µM, calyculin A 0.5 mM; for maximum contractile force: 3 h
# Summary of the method: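 Intact rat caudal arterial smooth muscle strips were contracted with calyculin A (0.5 mM, 3 h). This was done in the presence of vehicle (DMSO) or test compound at 100 µM. Maximal force was expressed as percent of an initial reference KCl contraction. Time to reach 50% of maximal contraction after calyculin A was also calculated.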
# [11] = system: aortic SM cells; test: RLC20 phosphorylation in aortic smooth muscle cells, basal and S1P stimulated; format: cell-based, human; conditions: 50 µM, 30 min; for relative percent RLC20 phosphorylation, S1P stimulated state: S1P 0.25 µM
# Summary of the method: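 A mouse aortic smooth muscle cell line was grown in AmnioMax with 10% FBS at 37 °C and 5% CO₂, then serum-starved for 16 h. Subconfluent cells were given S1P (0.25 µM, 5 min) or left basal. They were then treated with test compound (50 µM) or 0.1% DMSO for 30 min. Cells were lysed in 1% SDS, 300 mM NaCl and 50 mM Tris-HCl pH 7.5. Phospho-RLC20 was measured by Western blot and densitometry.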
# [12] = molecular target: ROCK2 (Rattus norvegicus, UniProt Q62868); test: 33P-ATP filter-binding kinase assay; format: biochemical, human
# [13] = system: CaMK2; test: 33P-ATP filter-binding kinase assay; format: biochemical, human; conditions: read-out: % activity against kinase, kinome profile
# Summary of the method: as §1
# [14] = molecular target: PKA (Homo sapiens, UniProt P17612); test: 33P-ATP filter-binding kinase assay; format: biochemical; conditions: read-out: % activity against kinase, kinome profile
# Summary of the method: as §1
# [15] = molecular target: smMLCK (Homo sapiens, UniProt Q15746); test: 33P-ATP filter-binding kinase assay; format: biochemical
# [16] = molecular target: PKN2 (Homo sapiens, UniProt Q16513); test: 33P-ATP filter-binding kinase assay; format: biochemical; conditions: read-out: % activity against kinase, kinome profile
# Summary of the method: as §1
# [17] = molecular target: DAPK1 (Homo sapiens, UniProt P53355); test: KINOMEscan active-site dependent competition binding assay; conditions: from Kd values
# [18] = molecular target: DAPK3 (Homo sapiens, UniProt O43293); test: as above; conditions: DAPK3 (ZIPK); from Kd values
# Chain of DAPK3 (O43293 whole entry): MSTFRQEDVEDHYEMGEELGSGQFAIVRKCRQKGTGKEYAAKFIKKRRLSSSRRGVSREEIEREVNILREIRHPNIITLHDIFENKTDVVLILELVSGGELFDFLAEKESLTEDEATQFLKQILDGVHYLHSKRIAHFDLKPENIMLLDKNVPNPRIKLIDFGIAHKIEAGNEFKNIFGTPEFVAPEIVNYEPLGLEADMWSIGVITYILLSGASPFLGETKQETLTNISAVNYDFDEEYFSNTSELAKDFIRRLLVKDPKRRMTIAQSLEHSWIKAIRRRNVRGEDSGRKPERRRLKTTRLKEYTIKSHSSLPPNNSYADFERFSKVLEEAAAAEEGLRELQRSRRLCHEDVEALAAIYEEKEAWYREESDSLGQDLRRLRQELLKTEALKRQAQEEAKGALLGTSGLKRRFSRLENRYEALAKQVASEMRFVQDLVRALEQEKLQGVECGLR
# Chain of GFP-ZIPK (O43293 whole entry): as above
# Chain of ROCK2 (Q62868 2-543 limits assumed): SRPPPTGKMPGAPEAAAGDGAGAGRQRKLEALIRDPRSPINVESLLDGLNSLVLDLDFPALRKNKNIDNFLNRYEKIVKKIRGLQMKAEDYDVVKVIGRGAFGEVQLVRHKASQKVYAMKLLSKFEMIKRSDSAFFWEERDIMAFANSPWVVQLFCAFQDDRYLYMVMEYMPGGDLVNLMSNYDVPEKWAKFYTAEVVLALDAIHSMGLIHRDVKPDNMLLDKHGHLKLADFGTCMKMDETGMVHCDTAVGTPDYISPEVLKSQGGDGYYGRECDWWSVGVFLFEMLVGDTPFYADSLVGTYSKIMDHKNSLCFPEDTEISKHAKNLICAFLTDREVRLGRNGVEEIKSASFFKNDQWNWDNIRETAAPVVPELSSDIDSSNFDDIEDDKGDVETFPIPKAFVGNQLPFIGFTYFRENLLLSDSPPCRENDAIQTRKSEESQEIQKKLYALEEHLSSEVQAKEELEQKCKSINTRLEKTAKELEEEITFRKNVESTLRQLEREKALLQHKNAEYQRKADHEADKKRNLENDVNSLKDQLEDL
# Chain of PIM2 (Q9P1W9 whole entry): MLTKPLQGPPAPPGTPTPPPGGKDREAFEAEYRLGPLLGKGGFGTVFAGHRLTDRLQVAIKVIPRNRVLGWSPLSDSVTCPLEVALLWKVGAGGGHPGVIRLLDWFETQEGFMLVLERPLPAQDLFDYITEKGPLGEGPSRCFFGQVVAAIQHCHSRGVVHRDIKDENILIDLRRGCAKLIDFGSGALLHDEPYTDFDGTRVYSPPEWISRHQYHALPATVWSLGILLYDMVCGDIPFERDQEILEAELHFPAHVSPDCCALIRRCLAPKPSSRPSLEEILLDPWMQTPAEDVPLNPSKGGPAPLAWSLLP
# Chain of smMLCK (Q15746 1464-1719 limits assumed): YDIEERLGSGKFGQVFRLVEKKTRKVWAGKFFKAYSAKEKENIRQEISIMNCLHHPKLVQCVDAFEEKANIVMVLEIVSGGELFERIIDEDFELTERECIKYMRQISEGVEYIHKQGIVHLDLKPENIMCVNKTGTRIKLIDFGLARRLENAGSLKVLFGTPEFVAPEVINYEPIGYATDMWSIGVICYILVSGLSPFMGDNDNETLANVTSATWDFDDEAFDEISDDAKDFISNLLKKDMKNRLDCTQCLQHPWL
# Chain of CK1α (P48729 whole entry): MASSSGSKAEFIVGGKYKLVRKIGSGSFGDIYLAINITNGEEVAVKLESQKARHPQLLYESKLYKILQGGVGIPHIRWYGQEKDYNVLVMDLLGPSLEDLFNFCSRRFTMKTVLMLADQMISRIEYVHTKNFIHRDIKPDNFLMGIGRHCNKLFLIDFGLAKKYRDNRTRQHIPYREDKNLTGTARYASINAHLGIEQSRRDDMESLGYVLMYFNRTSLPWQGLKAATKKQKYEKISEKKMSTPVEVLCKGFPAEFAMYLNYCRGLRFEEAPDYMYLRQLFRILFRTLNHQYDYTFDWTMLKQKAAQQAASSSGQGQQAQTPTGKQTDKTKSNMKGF
# Chain of PKN2 (Q16513 whole entry): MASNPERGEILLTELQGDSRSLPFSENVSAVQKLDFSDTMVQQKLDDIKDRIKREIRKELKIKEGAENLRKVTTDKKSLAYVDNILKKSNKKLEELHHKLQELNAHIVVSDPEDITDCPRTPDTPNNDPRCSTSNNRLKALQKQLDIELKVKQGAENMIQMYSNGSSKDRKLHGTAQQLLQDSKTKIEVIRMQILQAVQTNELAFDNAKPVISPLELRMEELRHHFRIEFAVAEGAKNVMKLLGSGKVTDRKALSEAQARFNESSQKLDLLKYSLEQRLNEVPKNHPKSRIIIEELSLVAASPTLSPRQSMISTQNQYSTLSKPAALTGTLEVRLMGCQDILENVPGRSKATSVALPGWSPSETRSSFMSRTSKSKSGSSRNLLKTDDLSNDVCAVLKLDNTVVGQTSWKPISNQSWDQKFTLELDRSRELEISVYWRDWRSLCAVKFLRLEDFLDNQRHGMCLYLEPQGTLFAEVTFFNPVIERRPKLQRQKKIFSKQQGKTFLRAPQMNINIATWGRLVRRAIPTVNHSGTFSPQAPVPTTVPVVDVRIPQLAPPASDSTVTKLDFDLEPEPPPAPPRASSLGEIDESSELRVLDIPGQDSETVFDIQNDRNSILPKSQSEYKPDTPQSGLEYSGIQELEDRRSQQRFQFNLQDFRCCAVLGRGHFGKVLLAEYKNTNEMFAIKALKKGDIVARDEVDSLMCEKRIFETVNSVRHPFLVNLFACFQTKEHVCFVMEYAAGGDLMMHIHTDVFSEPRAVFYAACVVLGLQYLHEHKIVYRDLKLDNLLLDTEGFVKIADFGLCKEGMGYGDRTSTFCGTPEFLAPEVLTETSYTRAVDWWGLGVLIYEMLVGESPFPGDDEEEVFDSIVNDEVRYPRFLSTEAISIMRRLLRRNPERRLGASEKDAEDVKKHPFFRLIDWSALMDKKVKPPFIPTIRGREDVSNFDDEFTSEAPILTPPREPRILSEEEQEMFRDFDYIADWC
# Chain of DAPK1 (P53355 whole entry): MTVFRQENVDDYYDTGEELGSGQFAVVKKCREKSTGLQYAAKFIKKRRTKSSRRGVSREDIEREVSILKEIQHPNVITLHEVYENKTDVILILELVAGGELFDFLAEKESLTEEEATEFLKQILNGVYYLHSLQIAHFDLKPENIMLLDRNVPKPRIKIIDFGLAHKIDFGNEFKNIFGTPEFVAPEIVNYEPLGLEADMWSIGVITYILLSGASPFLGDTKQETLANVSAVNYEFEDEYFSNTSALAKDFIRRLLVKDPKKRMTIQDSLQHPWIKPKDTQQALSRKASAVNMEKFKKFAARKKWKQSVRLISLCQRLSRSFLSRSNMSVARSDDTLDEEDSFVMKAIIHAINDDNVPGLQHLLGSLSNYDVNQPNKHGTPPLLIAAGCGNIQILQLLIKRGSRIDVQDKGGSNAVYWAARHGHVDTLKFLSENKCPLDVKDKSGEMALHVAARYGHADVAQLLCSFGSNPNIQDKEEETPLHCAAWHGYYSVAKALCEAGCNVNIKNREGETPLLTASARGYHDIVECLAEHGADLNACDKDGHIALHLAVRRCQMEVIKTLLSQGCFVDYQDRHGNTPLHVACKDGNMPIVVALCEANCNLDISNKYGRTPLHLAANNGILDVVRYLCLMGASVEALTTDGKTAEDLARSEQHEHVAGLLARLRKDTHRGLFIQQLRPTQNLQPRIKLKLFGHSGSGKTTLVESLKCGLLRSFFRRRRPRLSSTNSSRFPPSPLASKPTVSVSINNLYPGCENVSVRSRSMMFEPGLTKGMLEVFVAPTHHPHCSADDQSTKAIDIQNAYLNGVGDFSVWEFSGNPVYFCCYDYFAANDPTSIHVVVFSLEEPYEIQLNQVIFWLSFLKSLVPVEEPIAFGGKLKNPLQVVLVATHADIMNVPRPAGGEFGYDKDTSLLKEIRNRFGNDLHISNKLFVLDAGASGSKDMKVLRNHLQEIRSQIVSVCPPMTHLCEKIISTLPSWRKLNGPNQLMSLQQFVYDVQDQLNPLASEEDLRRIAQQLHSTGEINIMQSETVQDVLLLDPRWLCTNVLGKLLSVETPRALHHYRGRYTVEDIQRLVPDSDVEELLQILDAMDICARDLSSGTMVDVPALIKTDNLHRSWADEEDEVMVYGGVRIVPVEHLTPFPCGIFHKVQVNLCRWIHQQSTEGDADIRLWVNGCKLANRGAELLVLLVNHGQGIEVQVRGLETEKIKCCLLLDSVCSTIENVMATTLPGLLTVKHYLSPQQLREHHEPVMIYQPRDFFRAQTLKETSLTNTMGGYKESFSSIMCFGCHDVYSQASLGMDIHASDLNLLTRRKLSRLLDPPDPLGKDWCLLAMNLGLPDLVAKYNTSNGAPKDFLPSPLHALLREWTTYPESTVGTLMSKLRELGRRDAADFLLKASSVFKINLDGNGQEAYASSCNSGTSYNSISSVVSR
# Chain of PIM1 (P11309 whole entry): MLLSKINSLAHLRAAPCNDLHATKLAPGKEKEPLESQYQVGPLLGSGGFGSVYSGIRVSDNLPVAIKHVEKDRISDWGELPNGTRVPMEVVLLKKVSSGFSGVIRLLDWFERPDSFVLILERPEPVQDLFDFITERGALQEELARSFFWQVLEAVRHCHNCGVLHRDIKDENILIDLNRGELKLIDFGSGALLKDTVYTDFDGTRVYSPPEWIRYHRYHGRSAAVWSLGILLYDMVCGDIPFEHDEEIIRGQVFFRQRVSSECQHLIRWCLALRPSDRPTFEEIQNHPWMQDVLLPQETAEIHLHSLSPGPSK
smiles,measurement,setting,value
"O=S(=O)(c1cccc2c(I)cccc12)N1CCCNCC1 [ML-7, reference compound]",elution of GFP-ZIPK from ATP Sepharose,[1],failed to elute GFP-ZIPK
"CC(Sc1nc2c(cnn2-c2cccc(Cl)c2)c(=O)[nH]1)C(N)=O (stereo not shown) [HS38, 2-((1-(3-chlorophenyl)-4-oxo-4,5-dihydro-1H-pyrazolo[3,4-d]pyrimidin-6-yl)thio)propanamide]",MYPT1 Thr696 phosphorylation level,[2],significantly reduced
same,RLC20 phosphorylation level,[2],significantly reduced
same,phosphorylation state of Par-4,[3],not significantly affected
same,phosphorylation state of T855 of MYPT1,[3],not significantly affected
same,decrease in RLC20 phosphorylation,[3]; serum-free and 5% FBS conditions,21−23%
same,RLC20 phosphorylation,[4],significant reduction
same,fold less potent than against DAPK1 and PIM3,[5],~ 10 fold
same,fold less potent than against DAPK1 and PIM3,[6],~ 100 fold
same,fold less potent than against DAPK1 and PIM3,[7],~ 10 fold
same,inhibition,[8],< 10%
same,lag time to the onset of force,[9],increased
same,rate of force development (t1/2),[9],increased
same,time required to reach 50% of maximal contraction (t1/2 max),[10],more than doubled
same,maximum contractile force,[10],without significantly affecting
same,increase in fluorescence above background,"[1]; FLECS screen, elution of GFP-ZIPK, drug candidate 900 µM solution",> 4 fold
same,elution of GFP-ZIPK from ATP Sepharose,[1],produced a sigmoidal curve
same,"relative percent RLC20 phosphorylation, basal (unstimulated) state",[11],significantly decreased
same,"relative percent RLC20 phosphorylation, S1P stimulated state",[11],significantly decreased
same,IC50,[12],> 200 µM
same,activity against ROCK2,"[12]; ROCK2, duplicate validation",completely inactive
same,inhibition,"[12]; read-out: % activity against kinase, ROCK2, kinome profile",< 10%
same,inhibition,[13],< 10%
same,inhibition,[14],< 10%
same,fold less potent than against DAPK1 and PIM3,[15],~ 100 fold
same,inhibition,[16],< 10%
"O=c1[nH]c(SCCO)nc2c1cnn2-c1cccc(Cl)c1 [HS43, 1-(3-Chlorophenyl)-6-((2-hydroxyethyl)thio)-1,5-dihydro-4H-pyrazolo[3,4-d]pyrimidin-4-one]",RLC20 phosphorylation,[4],did not affect
same,fold less potent than HS38,[17],~ 5 fold
same,time required to reach 50% of maximal contraction (t1/2 max),[10],did not significantly affect
same,maximum contractile force,[10],did not significantly affect
same,elution of GFP-ZIPK from ATP Sepharose,[1],eluted far less GFP-ZIPK
same,"relative percent RLC20 phosphorylation, basal (unstimulated) state",[11],did not significantly affect
same,"relative percent RLC20 phosphorylation, S1P stimulated state",[11],did not significantly affect
same,fold less potent than HS38 / lower affinity,[18],5 fold and ~ 5 fold
